Assay results: paper PMC11491786 (Zoological Research, 2024)
No end group written: not given here.

What was measured:
[1] = test system: acute IS patients; conditions: ref Kim, 2019; Simão et al., 2017; cited from earlier work
[2] = test system: male C57BL/6J mice; assay: FeCl3-induced carotid artery thrombosis; assay type: in vivo, mouse; conditions: 2 500 U/kg i.v., 10% FeCl3, 5 min and 10 min, vs PBS-treated group
Summary of the method: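 Male C57BL/6J mice (6 weeks old, n=6–7) were given i.v. saline (100 µL; control), heparin sodium 2 500 U/kg, or test compound at 0.5 or 2 mg/kg, 5 min before induction, under anaesthesia. Filter paper with 10% (w/v) FeCl3 was applied to the exposed left carotid artery for 30 s. Flow in the region of interest was followed by laser speckle perfusion imaging for 30 min, with images analysed at 5 and 10 min. Occlusion was scored as a red-to-blue change.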

[3] = target: T1, PK (Homo sapiens, UniProt P03952); assay: SPR, PK over LE6-coupled chip; assay type: binding
[4] = target: T1, PK; assay: Chromogenic assay, PK; assay type: biochemical
Target sequence in this assay (P03952 391-638 limits assumed): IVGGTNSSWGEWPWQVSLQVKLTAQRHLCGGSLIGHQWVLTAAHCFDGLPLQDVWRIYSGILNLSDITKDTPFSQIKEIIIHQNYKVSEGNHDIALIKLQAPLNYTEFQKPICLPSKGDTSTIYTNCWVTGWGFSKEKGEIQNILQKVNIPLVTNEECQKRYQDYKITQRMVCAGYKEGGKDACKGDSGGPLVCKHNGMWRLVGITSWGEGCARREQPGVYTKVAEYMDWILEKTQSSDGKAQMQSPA
Target sequence in this assay (P03952 20-390 partner limits assumed): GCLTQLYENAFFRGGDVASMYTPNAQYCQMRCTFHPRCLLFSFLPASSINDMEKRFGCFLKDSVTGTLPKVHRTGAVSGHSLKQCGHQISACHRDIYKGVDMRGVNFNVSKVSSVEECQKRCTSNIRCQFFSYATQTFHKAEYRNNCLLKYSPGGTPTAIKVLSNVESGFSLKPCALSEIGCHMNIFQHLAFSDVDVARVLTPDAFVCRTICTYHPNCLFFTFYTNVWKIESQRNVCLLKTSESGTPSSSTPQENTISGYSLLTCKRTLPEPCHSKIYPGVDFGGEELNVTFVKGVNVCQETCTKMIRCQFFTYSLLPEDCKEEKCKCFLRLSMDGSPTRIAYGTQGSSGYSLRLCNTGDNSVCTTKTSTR

[5] = target: T2, FXIIa (Homo sapiens, UniProt P00748); assay: SPR, FXIIa over LE6-coupled chip; assay type: binding; conditions: read-out: Kd (dissociation rate constant)
T2 sequence (P00748 373-615 limits assumed): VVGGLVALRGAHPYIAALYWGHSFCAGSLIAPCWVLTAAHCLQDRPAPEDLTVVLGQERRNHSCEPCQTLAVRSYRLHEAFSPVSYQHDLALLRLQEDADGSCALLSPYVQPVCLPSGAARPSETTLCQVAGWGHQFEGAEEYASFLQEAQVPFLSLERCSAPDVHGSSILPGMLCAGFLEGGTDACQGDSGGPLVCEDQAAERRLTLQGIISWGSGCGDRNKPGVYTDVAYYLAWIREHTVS
T2 sequence (P00748 20-372 partner limits assumed): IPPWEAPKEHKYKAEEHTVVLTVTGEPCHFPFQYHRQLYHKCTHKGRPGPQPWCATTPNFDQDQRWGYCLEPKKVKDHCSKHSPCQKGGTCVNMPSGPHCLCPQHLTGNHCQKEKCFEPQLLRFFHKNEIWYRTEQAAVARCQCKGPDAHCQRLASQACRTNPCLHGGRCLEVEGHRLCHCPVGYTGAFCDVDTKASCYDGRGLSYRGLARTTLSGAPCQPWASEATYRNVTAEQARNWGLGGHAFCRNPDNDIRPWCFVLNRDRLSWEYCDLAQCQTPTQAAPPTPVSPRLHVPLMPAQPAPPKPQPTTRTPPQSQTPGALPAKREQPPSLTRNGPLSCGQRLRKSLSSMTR

[6] = target: T2, FXIIa; assay: Chromogenic assay, FXIIa; assay type: biochemical
[7] = test system: erythrocytes; assay: Hemolysis assay; assay type: cell-based, human; conditions: up to 200 μg/mL (285 μmol/L), 30 min, 37 °C, PBS pH 7.2, 540 nm
Summary of the method: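 Human blood was centrifuged for 10 min at 3 500 r/min and 25°C. The erythrocytes were resuspended in PBS (0.01 mol/L, pH 7.2) and exposed to test compound (12.5–200 µg/mL, plus 0) or 0.1% Triton X-100 (positive control) for 30 min at 37°C. Samples were spun 5 min at 3 500 r/min and the supernatant A540 read; n=2–3.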

[8] = test system: HEK 293T cells; assay: Cytotoxicity assay; assay type: cell-based, human; conditions: 12.5 to 200 μg/mL, 8 h, CCK8
Summary of the method: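 HEK 293T cells were grown in DMEM/F-12 with 10% FBS and 1% penicillin-streptomycin at 37°C, 5% CO2. They were seeded at 3×10^4 cells/well and allowed 12 h to adhere. Test compound (12.5–200 µg/mL, plus 0) was added for 8 h. CCK-8 was then added for 3 h and OD450 read. Viability is given as % of untreated control; n=8–12.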

[9] = test system: mouse splenocytes; assay: Cytotoxicity assay; assay type: cell-based; conditions: 12.5 to 200 μg/mL, 8 h, CCK8
Summary of the method: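 Mouse splenocytes were prepared by crushing fresh spleens in PBS and passing them through a 200-mesh sieve. Cells were cultured in RPMI1640 at 37°C, 5% CO2, seeded at 2×10^5 cells/well and given 12 h to settle. Test compound (12.5–200 µg/mL, plus 0) was added for 8 h, followed by CCK-8 for 3 h and an OD450 read. Viability is reported as % of control; n=8–12.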

[10] = test system: mouse peritoneal macrophages; assay: Cytotoxicity assay; assay type: cell-based; conditions: 12.5 to 200 μg/mL, 8 h, CCK8
Summary of the method: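 Peritoneal macrophages were elicited in mice with i.p. 3% thioglycollate broth and collected by PBS lavage after 3 days. Cells were cultured in RPMI1640 at 37°C, 5% CO2, seeded at 1×10^6 cells/well and allowed 12 h to adhere. Test compound (12.5–200 µg/mL, plus 0) was added for 8 h, then CCK-8 for 3 h and OD450 read. Viability is expressed as % of control; n=8–12.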

[11] = test system: male C57BL/6 J mice; assay: Bleeding assay; assay type: in vivo, mouse
Summary of the method: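 Dosing 15 min before cutting: test compound at 0.5 or 2 mg/kg i.v., 0.9% saline (control) or heparin sodium 2 500 U/kg (reference). Mice were male C57BL/6J, 6 weeks old, 18–20 g, n=6–7. Tail cut 2 mm from the tip and immersed in sterile saline at 37°C. Bleeding time recorded until blood flow stopped.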

[12] = target: T3, activated factor XII (FXIIa) (UniProt P00748 20-372; P00748 373-615); assay: cell-based or functional assay
T3 sequence (looked up) 1: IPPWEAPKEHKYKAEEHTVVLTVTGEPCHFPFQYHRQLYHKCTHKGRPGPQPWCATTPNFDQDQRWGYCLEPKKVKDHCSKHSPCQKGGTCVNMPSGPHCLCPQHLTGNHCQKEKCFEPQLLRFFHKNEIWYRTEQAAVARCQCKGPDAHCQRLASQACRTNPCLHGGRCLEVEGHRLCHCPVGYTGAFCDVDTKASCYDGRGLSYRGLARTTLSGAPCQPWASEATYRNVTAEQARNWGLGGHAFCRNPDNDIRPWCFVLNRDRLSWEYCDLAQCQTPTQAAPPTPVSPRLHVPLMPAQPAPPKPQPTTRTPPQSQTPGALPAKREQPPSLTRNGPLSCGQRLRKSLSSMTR
T3 sequence (looked up) 2: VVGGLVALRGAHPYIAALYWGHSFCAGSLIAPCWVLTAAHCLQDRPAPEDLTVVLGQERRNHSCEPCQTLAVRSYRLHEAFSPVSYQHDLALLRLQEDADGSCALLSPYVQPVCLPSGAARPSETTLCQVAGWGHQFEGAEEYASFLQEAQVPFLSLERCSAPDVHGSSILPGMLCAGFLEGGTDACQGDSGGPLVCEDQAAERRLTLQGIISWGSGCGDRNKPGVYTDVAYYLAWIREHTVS

[13] = target: T4, plasma kallikrein (PK) (UniProt P03952 20-390; P03952 391-638); assay: SPR
[14] = target: T3, activated factor XII (FXIIa); assay: SPR
[15] = target: T4, plasma kallikrein (PK); assay: chromogenic enzyme inhibition assay
[16] = target: T3, activated factor XII (FXIIa); assay: chromogenic enzyme inhibition assay

T4 sequence (P03952 20-390, chain 1 of 2): as the sequence (P03952 20-390 partner limits assumed) above
T4 sequence (P03952 391-638, chain 2 of 2): as the sequence (P03952 391-638 limits assumed) above

In the case of tissue plasminogen activator [tPA], the “efficacy in acute IS” value [1] is given as “efficacious when administered within 4.5 hours of stroke onset”.

For heparin sodium, the “blood flow after FeCl3-induction” value [2] was “increased blood flow at 5 min and 10 min”.

In the case of LSEEPE [LE6, Leu-Ser-Glu-Glu-Pro-Glu], the kon ([3]; read-out: Ka (association rate constant)) is reported as 1790 M⁻¹ s⁻¹, the koff ([3]; read-out: Kd (dissociation rate constant)) is reported as 0.0141 s⁻¹ and the IC50 [4] is reported as roughly 71 µM. For the same molecule, the koff [5] was 0.118 s⁻¹, the IC50 [6] was 71 µM and the inhibition at 285 µM ([6]; read-out: inhibition rate of FXIIa) was 88.6%. The hemolysis [7] was “no hemolytic side effects”, the “toxic effects on proliferation” value [8] was “no toxic effects” and the “toxic effects on proliferation” value [9] was “no toxic effects”. For the same molecule, the “toxic effects on proliferation” value [10] was “no toxic effects”, the bleeding time ([11]; 0.5 mg/kg i.v., 15 min before tail cut, n=6–7) was “without notably extending bleeding time” and the “bleeding time relative to heparin sodium” value ([11]; LE6 2 mg/kg i.v. vs heparin sodium 2 500 U/kg i.v.) was “approximately half that induced by the clinically anticoagulant heparin sodium”.

In the case of LSEEPE [oligopeptide LE6 (Leu-Ser-Glu-Glu-Pro-Glu)], the “FXIIa activity on chromogenic substrate S-2302, IC50” value [12] is reported as 71 µM, the Kd [13] is reported as 7.88 µM and the Kd [14] is reported as 46.4 µM. It also gave a Ki [15] of 44 µM and a Ki [16] of 6.37 µM.
